Rows were chosen to be rich in hits. Some 3.7% of all compounds tested hit in one or more screens of this group.
DENV2 CPE rescue = inhibitors of DENV2 cytopathic effect | DENV2-infected cells, cytopathic effect rescue, plate reader | CPE inhibition, % at 9.99 µM | 1.7% of 350,000 active; in the data active = CPE inhibition above about 20%, passing the limit was not always enough; inconclusive = no clear call, values can overlap the other calls; tested in BHK-21 cells;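 note: 0% = median of neutral control wells and 100% = median of positive control wells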
ERAP1 HTS inh = inhibitors of human ERAP1 aminopeptidase; recombinant ERAP1, Leu-AMC fluorescence, 60 min; inhibition, % at 10.7 µM; 0.15% of 340,000 active; AID 652197;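 active = mean replicate inhibition of at least 30%, or all replicates individually reaching that 30% level; inactive = mean below 30% and not every replicate reaching it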;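 note: 0% = neutral control wells and 100% = L-leucinethiol positive control wells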
Target sequence (Q9NZ08 whole entry, looked up): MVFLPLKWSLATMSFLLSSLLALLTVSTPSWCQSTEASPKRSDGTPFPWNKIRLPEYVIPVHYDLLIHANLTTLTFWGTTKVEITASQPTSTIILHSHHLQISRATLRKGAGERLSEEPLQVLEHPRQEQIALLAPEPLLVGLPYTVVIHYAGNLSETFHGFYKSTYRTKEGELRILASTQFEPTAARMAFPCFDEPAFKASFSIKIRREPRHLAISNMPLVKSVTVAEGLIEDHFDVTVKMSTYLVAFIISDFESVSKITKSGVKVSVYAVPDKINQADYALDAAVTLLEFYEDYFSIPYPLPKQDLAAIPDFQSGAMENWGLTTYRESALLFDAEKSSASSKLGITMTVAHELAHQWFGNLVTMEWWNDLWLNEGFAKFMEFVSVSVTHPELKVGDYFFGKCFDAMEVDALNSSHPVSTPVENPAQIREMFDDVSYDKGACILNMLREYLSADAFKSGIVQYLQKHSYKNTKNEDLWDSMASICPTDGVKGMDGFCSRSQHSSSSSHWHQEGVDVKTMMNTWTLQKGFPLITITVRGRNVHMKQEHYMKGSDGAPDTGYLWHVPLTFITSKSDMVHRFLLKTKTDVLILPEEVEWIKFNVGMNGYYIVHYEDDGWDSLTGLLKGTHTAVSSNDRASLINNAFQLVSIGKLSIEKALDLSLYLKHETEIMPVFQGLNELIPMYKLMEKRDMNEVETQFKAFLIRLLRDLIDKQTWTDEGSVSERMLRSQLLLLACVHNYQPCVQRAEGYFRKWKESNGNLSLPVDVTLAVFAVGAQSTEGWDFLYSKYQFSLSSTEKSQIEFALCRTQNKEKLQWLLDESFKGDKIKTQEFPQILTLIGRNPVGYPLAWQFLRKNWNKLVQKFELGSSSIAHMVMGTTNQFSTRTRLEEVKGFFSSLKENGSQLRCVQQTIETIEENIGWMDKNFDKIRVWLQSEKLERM
FGF22 binding = FGF22 (human) thermal shift binding. recombinant FGF22 thermal shift, SYPRO orange fluorescence; percent of sucrose octasulfate shift, DMSO zero. activity (Tm shift, normalised), % at 9.99 µM. 1.5% of 340,000 active. Q9HCT0;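 active = mean Tm shift, scaled 0 neutral to 100 positive control, at about 1.3% or above, every replicate too, limit read from the data; inconclusive = no clear call, values can overlap the other calls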
E-selectin induc = E-selectin induction on HUVECs. HUVEC E-selectin immunofluorescence imaging; normalized: neutral wells 0, TNF-alpha wells 100. activation, % at 7.58 µM. 0.37% of 260,000 active;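 active = mean E-selectin-positive cell signal at least 10% of the positive control, reached in at least 60% of replicates, without over 20% cell loss; inconclusive = no rule given, readout overlaps actives, possibly toxicity-flagged; inactive = the rest, including those meeting only one limit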
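Read-out basis: % PE-positive cells; Test system: HUVEC primary endothelial cells; Technique: immunofluorescence imaging; Dosing: single-point compound dose.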
CFTR F508del cor = CFTR F508del correction in bronchial cells | CFBE cells, YFP halide quenching; stimulated with forskolin plus potentiator P3; % fluorescence drop versus neutral controls | activity (quench increase), % at 7.58 µM | 0.36% of 350,000 active | AID 720511;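 active = mean added fluorescence quench of at least 8% versus neutral control, with both replicates also reaching 8%; inconclusive = only one of the mean or replicate conditions met; inactive = mean below 8% and not both replicates reaching 8%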;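 note: cells transiently co-express mutant CFTR-F508del with the halide-sensitive YFP; corrector assay measuring rescue of mutant channel to the surface after 24 h compound exposure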
The depositor's hits bear a star; u = inconclusive; x = not tested or not shown.

SMILES | DENV2 CPE rescue | ERAP1 HTS inh | FGF22 binding | E-selectin induc | CFTR F508del cor
CC(C)(C)C(=O)N1N=C(c2ccc(NS(C)(=O)=O)cc2)CC1c1cccs1 (stereo not drawn) | -0.9 | -3.1 | 43.2* | x | -0.3
COc1ccc2c3c([nH]c2c1)[C@@H](CO)N(Cc1cccc(F)c1)CC31CCN(C(C)=O)CC1 | 8.5 | -0.3 | x | 0.1 | 2.1
Nc1[nH]c(C(=O)c2ccc(Br)cc2)c(-c2ccccc2Br)c1C(=O)NCCc1c[nH]c2ccccc12 | -9.1 | 0.4 | 43.6* | 0.2 | -1.0
O=C(Nc1ccc(F)cc1)N[C@@H]1C=C[C@H](CC(=O)N2CCOCC2)O[C@H]1CO | 19.9 | 0.7 | -0.4 | -0.2 | -0.4
Cc1ccc(C(=O)OCC(=O)Nc2ccccc2C(F)(F)F)cc1S(=O)(=O)N1CCCCC1 | 101.1* | 0.5 | -0.1 | 1.2 | -0.8
CCc1nnc(NS(=O)(=O)c2ccc(NC(=O)c3ccccc3O)cc2)s1 | -2.1 | 1.6 | 0.0 | x | 3.7
C[C@H](CO)N1C[C@H](C)[C@H](CN(C)C(=O)Nc2ccccc2)OCCCC[C@H](C)Oc2ccc(NC(=O)Nc3ccc(C(F)(F)F)cc3)cc2C1=O | x | x | x | 0.3 | x
CCN(CC)C(=O)C1=C(C)N(Cc2ccccc2)C(=O)C(CC(=O)NCc2cccs2)C1 (stereo not drawn) | 5.8 | -0.3 | 43.7* | -0.3 | -3.5
COc1ccc2c3c([nH]c2c1)[C@@H](CO)N(C(=O)Nc1ccc(F)cc1)CC31CCN(CC2CC2)CC1 | 55.8* | 1.8 | -0.1 | -0.4 | -0.1
CC(C)(C)C(=O)Nc1nc2c(s1)CN(Cc1ccccc1)CC2 | 5.5 | -3.8 | 43.2* | x | 4.9
Nc1[nH]c(C(=O)c2ccccc2)c(-c2ccc(Cl)cc2)c1C(=O)c1c[nH]c2ccccc12 | 27.7* | -0.1 | 0.1 | 0.2 | -0.7
CCOC(=O)C1(Cc2ccccc2)CCN(Cc2cn(CC(=O)OC)c3ccccc23)CC1 | 3.6 | -0.8 | 0.2 | 0.1 | 2.1
C[C@@H]1CN([C@@H](C)CO)C(=O)Cc2cc(NC(=O)c3ccncc3)ccc2O[C@@H]1CN(C)C | -5.9 | -0.1 | 0.1 | -3.1 | 0.9
CNC[C@H]1Oc2ccc(NC(=O)Cn3cnnn3)cc2C(=O)N([C@@H](C)CO)C[C@H]1C | 31.7* | 0.6 | -0.2 | -0.1 | 0.4
O=C(c1ccccc1F)N1CC[C@@H]2[C@H]1c1cc(C#Cc3ccccc3)ccc1N[C@@H]2CO | x | x | x | 0.7 | -2.1
O=C(N/N=C(/c1ccccc1)c1ccncc1)c1ccc2c(c1)OCO2 | -3.1 | 2.5 | 0.0 | -1.4 | 2.5
C[C@@H]1CCCCO[C@@H](CN(C)C(=O)CCCN(C)C)[C@H](C)CN([C@@H](C)CO)C(=O)c2cc(NC(=O)Cc3ccccc3)ccc2O1 | -6.8 | 1.9 | -0.2 | x | -1.4
CCNC(=O)C[C@H]1CC[C@@H]2[C@H](COc3ccc(NC(=O)Nc4c(C)noc4C)cc3C(=O)N2C)O1 | 17.9 | 0.8 | -0.1 | 0.1 | 3.2
COc1ccccc1-c1ccc([C@@H]2[C@H]3CN(C(=O)c4cccnc4)CCCCN3[C@H]2CO)cc1 | -6.6 | 1.5 | 0.1 | -0.3 | -1.0
O=C(N/N=C/c1ccccc1O)c1ccc2c(c1)OCO2 | -0.2 | 1.6 | -0.1 | -0.3 | 5.3
COc1ccc(C#Cc2ccc([C@H]3[C@@H](CO)N4CCCCN(C(=O)Nc5ccccc5)C[C@@H]34)cc2)cc1 | 70.8* | 1.6 | 0.7 | 0.1 | 0.8
COc1ccc(/C=C\c2cc(OC)c(OC)cc2CC[N+](C)(C)C)cc1OC | -1.7 | 98.6* | 0.5 | 0.2 | -2.7
COC(=O)[C@]12C[C@H](CC(=O)N3CCCCC3)C(=O)N(Cc3ccccc3)C1=C[C@H](C1CCCC1)O[C@@H]2C | 1.3 | 5.0 | 0.2 | -0.2 | -1.1
O=C(CCCN1C(=O)/C(=C\c2cccs2)SC1=S)Nc1cccnc1 | 29.7* | 5.7 | 0.0 | x | -0.5
COc1ccc2oc(C(=O)N3CCN(C(=O)c4ccco4)CC3)c(C)c2c1 | 0.0 | -0.2 | -0.4 | x | 14.3*
SMILES | DENV2 CPE rescue | ERAP1 HTS inh | FGF22 binding | E-selectin induc | CFTR F508del cor
CN1CCN(C(=O)C[C@@H]2CC[C@H]3[C@H](COc4ccc(NC(=O)C5CCCC5)cc4C(=O)N3C)O2)CC1 | 25.3* | -2.8 | x | 0.2 | 1.8
O=C1NC(c2ccccc2)=CC(c2ccccc2)N1 (stereo not drawn) | 12.1 | -2.9 | 44.1* | x | 1.5
O=C(N[C@H]1C=C[C@H](CC(=O)N2CCCCC2)O[C@H]1CO)c1ccccn1 | 13.5 | -1.6 | 0.0 | 0.5 | -0.1
Cc1noc(C)c1NC(=O)Nc1ccc2c(c1)C(=O)N(C)[C@@H]1CC[C@@H](CC(=O)N(C)C)O[C@H]1CO2 | 17.0 | -1.3 | 0.0 | -0.2 | 2.8
CN1C(=O)c2cc(NC(=O)C3CCOCC3)ccc2OC[C@@H]2O[C@@H](CC(=O)O)CC[C@@H]21 | -8.2 | -3.3 | -0.1 | 0.1 | 0.0
C[C@@H]1CN([C@H](C)CO)C(=O)c2cc(NC(=O)c3ccccc3)ccc2O[C@@H](C)CCCCO[C@@H]1CN(C)C(=O)c1ccccc1 | x | x | 1.4* | x | -1.0
CC(=O)N1Cc2cc(C(=O)NCC(F)(F)F)nc(-c3cccc(-c4cccnc4)c3)c2[C@H]1CCO | -0.8 | -5.1 | -0.3 | -0.2 | -2.7
C[C@@H]1CN([C@H](C)CO)C(=O)Cc2cc(NS(=O)(=O)c3ccc(F)cc3)ccc2O[C@H]1CN(C)S(=O)(=O)c1ccc(Cl)cc1 | -2.3 | x | 0.3 | 28.8* | -1.4
N#C[C@H]1[C@H](c2ccc(C3=CCCC3)cc2)[C@H](CO)N1C(=O)NC1CCCC1 | -4.2 | 1.2 | 0.0 | 0.0 | -4.2
CC(C)NC(=O)Nc1ccc2c(c1)C(=O)N([C@@H](C)CO)C[C@@H](C)[C@H](CN(C)Cc1ccc3c(c1)OCO3)OCCCC[C@H](C)O2 | -0.8 | x | -0.1 | x | 0.6
C[C@@H]1CN([C@@H](C)CO)S(=O)(=O)c2ccc(/C=C/c3ccccc3)cc2O[C@H]1CN(C)Cc1ccc(C(=O)O)cc1 | -3.6 | -0.5 | 1.1 | -0.1 | 3.7
O=[N+]([O-])c1ccc2ncnc(N3CCN(Cc4ccc5c(c4)OCO5)CC3)c2c1 | -9.6 | -0.1 | -0.1 | -2.1 | 0.1
Cc1cc(C)n2nc(C(=O)Nc3ccc(N4CCOCC4)cc3)nc2n1 | x | 59.4* | x | x | x
CC(=O)NS(=O)(=O)c1ccc(NC(=O)CSc2ccc(Cl)cc2)cc1 | -2.6 | -0.7 | 0.1 | x | 9.6*
COc1ccccc1-c1ccc([C@@H]2[C@@H](CO)N3CCCCN(Cc4ccncc4)C[C@H]23)cc1 | 26.1* | -1.4 | 0.3 | -0.1 | -1.4
COCCOC(=O)N1C(=O)[C@@]2(c3cc(C#CCCO)ccc31)[C@H](C(N)=O)[C@H]1C(=O)O[C@H](c3ccccc3)[C@H](c3ccccc3)N1[C@@H]2c1ccc(OCCO)cc1 | 1.1 | 3.2 | -0.2 | x | -0.4
